Key:
Assay type in all cases: functional, organism-based
[1] = tested on: Human immunodeficiency virus 2; assay: Inhibitory effect against HIV-2 replication in CEM cells.; conditions: Human immunodeficiency virus 2, CCRF-CEM
Summary of the method: (§1)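 CEM cells (4×10^5/mL; wild-type CEM/0 or thymidine kinase-deficient CEM/TK⁻) infected with HIV-1 or HIV-2 (ROD) at ~100 CCID50/mL, then mixed 1:1 with serial compound dilutions. After 4 days, virus-induced giant cell formation was scored microscopically. EC50 is the concentration inhibiting virus-induced cytopathicity by 50%.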

[2] = tested on: Human immunodeficiency virus 1; assay: Inhibitory effect against HIV-1 replication in CEM cells.; conditions: Human immunodeficiency virus 1, CCRF-CEM; summary of the method: as §1
[3] = tested on: Human immunodeficiency virus 2; assay: Inhibitory effect against HIV-2 replication in CEM /TK-(thymidine kinase deficient) cells.; conditions: Human immunodeficiency virus 2, CCRF-CEM; summary of the method: as §1

Compound | EC50 [1] [µM] | EC50 [2] [µM] | EC50 [3] [µM]
Cc1cn([C@@H]2O[C@H](CO[Si](C)(C)C(C)(C)C)C3(OS(=O)(=O)C=C3N)[C@H]2O[Si](C)(C)C(C)(C)C)c(=O)[nH]c1=O (stereo partly drawn) | > 6 | 0.05 | > 6
Cc1cn(C2CC(N=[N+]=[N-])C(CO)O2)c(=O)n(CCCBr)c1=O (stereo not drawn) | > 50 | > 50 | –
Cc1cn(C2CC(N=[N+]=[N-])C(CO)O2)c(=O)n(CCCCCCCCCBr)c1=O (stereo not drawn) | > 8 | > 8 | > 8
Cc1cn([C@@H]2O[C@H](CO[Si](C)(C)C(C)(C)C)[C@@]3(OS(=O)(=O)C=C3N)[C@H]2O[Si](C)(C)C(C)(C)C)c(=O)n(CCCn2c(=O)c(C)cn([C@H]3C[C@H](O)[C@@H](CO)O3)c2=O)c1=O | > 4 | 0.06 | > 4
Cc1cn([C@@H]2O[C@H](CO[Si](C)(C)C(C)(C)C)[C@@]3(OS(=O)(=O)C=C3N)[C@H]2O[Si](C)(C)C(C)(C)C)c(=O)n(CCCCCCn2c(=O)c(C)cn([C@H]3C[C@H](O)[C@@H](CO)O3)c2=O)c1=O | > 4 | 0.55 | –
Cc1cn([C@@H]2O[C@H](CO[Si](C)(C)C(C)(C)C)[C@@]3(OS(=O)(=O)C=C3N)[C@H]2O[Si](C)(C)C(C)(C)C)c(=O)n(CCCCCCCn2c(=O)c(C)cn([C@H]3C[C@H](N=[N+]=[N-])[C@@H](CO)O3)c2=O)c1=O | > 100 | 1.58 | –
Cc1cn([C@@H]2O[C@H](CO[Si](C)(C)C(C)(C)C)[C@@]3(OS(=O)(=O)C=C3N)[C@H]2O[Si](C)(C)C(C)(C)C)c(=O)n(CCCCCCn2c(=O)c(C)cn([C@H]3C[C@H](N=[N+]=[N-])[C@@H](CO)O3)c2=O)c1=O | > 100 | 0.21 | > 100
Cc1cn([C@@H]2O[C@H](CO[Si](C)(C)C(C)(C)C)[C@@]3(OS(=O)(=O)C=C3N)[C@H]2O[Si](C)(C)C(C)(C)C)c(=O)n(CCCCCn2c(=O)c(C)cn([C@H]3C[C@H](N=[N+]=[N-])[C@@H](CO)O3)c2=O)c1=O | > 100 | 0.22 | > 100
Cc1cn([C@@H]2O[C@H](CO[Si](C)(C)C(C)(C)C)[C@@]3(OS(=O)(=O)C=C3N)[C@H]2O[Si](C)(C)C(C)(C)C)c(=O)n(CCCCCCBr)c1=O | > 25 | 0.47 | –
Cc1cn([C@@H]2O[C@H](CO[Si](C)(C)C(C)(C)C)[C@@]3(OS(=O)(=O)C=C3N)[C@H]2O[Si](C)(C)C(C)(C)C)c(=O)n(CCCBr)c1=O | > 100 | 0.11 | –
Cc1cn([C@H]2C[C@H](O)[C@@H](CO)O2)c(=O)n(CCCCCCCn2c(=O)c(C)c(Sc3ccccc3)n(COCCO)c2=O)c1=O | > 30 | > 30 | –
Cc1cn([C@H]2C[C@H](O)[C@@H](CO)O2)c(=O)n(CCCCCCn2c(=O)c(C)c(Sc3ccccc3)n(COCCO)c2=O)c1=O | > 30 | 79 | –
Cc1cn([C@@H]2O[C@H](CO[Si](C)(C)C(C)(C)C)[C@@]3(OS(=O)(=O)C=C3N)[C@H]2O[Si](C)(C)C(C)(C)C)c(=O)n(CCCCn2c(=O)c(C)cn([C@H]3C[C@H](N=[N+]=[N-])[C@@H](CO)O3)c2=O)c1=O | > 100 | 0.2 | > 100
Cc1cn([C@@H]2O[C@H](CO[Si](C)(C)C(C)(C)C)[C@@]3(OS(=O)(=O)C=C3N)[C@H]2O[Si](C)(C)C(C)(C)C)c(=O)n(CCCn2c(=O)c(C)cn([C@H]3C[C@H](N=[N+]=[N-])[C@@H](CO)O3)c2=O)c1=O | > 100 | 0.1 | > 100
Cc1cn([C@@H]2O[C@H](CO[Si](C)(C)C(C)(C)C)[C@@]3(OS(=O)(=O)C=C3N)[C@H]2O[Si](C)(C)C(C)(C)C)c(=O)n(CCCCCCCCCn2c(=O)c(C)cn([C@H]3C[C@H](N=[N+]=[N-])[C@@H](CO)O3)c2=O)c1=O | > 100 | 15.3 | > 100
Cc1cn([C@@H]2O[C@H](CO[Si](C)(C)C(C)(C)C)[C@@]3(OS(=O)(=O)C=C3N)[C@H]2O[Si](C)(C)C(C)(C)C)c(=O)n(CCCCCCCn2c(=O)c(C)cn([C@H]3C[C@H](O)[C@@H](CO)O3)c2=O)c1=O | > 4 | 0.22 | –

Compound | EC50 [1] [µM] | EC50 [2] [µM] | EC50 [3] [µM]
Cc1cn([C@@H]2O[C@H](CO[Si](C)(C)C(C)(C)C)[C@@]3(OS(=O)(=O)C=C3N)[C@H]2O[Si](C)(C)C(C)(C)C)c(=O)n(CCCCCCCCn2c(=O)c(C)cn([C@H]3C[C@H](N=[N+]=[N-])[C@@H](CO)O3)c2=O)c1=O | > 100 | 1.56 | –
Cc1cn([C@H]2C[C@H](O)[C@@H](CO)O2)c(=O)n(CCCCCCCBr)c1=O | > 10 | > 10 | > 10
Cc1cn([C@@H]2O[C@H](CO[Si](C)(C)C(C)(C)C)[C@@]3(OS(=O)(=O)C=C3N)[C@H]2O[Si](C)(C)C(C)(C)C)c(=O)n(CCCCCCCCCBr)c1=O | > 1 | > 1 | > 1
Cc1cn([C@@H]2O[C@H](CO[Si](C)(C)C(C)(C)C)[C@@]3(OS(=O)(=O)C=C3N)[C@H]2O[Si](C)(C)C(C)(C)C)c(=O)n(CCCCCCCCBr)c1=O | > 1 | > 1 | > 1
Cc1cn([C@@H]2O[C@H](CO[Si](C)(C)C(C)(C)C)[C@@]3(OS(=O)(=O)C=C3N)[C@H]2O[Si](C)(C)C(C)(C)C)c(=O)n(CCCCCCCBr)c1=O | > 1 | 0.79 | > 5
Cc1cn(C2CC(N=[N+]=[N-])C(CO)O2)c(=O)n(CCCCCCn2c(=O)c(C)c(Sc3ccccc3)n(COCCO)c2=O)c1=O (stereo not drawn) | > 5 | > 5 | > 5
Cc1cn(C2CC(N=[N+]=[N-])C(CO)O2)c(=O)n(CCCCCBr)c1=O (stereo not drawn) | > 50 | > 50 | > 10
Cc1cn(C2CC(N=[N+]=[N-])C(CO)O2)c(=O)n(CCCCCCBr)c1=O (stereo not drawn) | – | – | > 45
Cc1cn(C2CC(N=[N+]=[N-])C(CO)O2)c(=O)n(CCCCCCCn2c(=O)c(C)c(Sc3ccccc3)n(COCCO)c2=O)c1=O (stereo not drawn) | > 5 | > 5 | –
Cc1c(Sc2ccccc2)n(COCCO)c(=O)n(CCCCCCCBr)c1=O | > 8 | > 8 | > 8
Cc1cn(C2CC(N=[N+]=[N-])C(CO)O2)c(=O)n(CCCCCCCCBr)c1=O (stereo not drawn) | > 8 | > 8 | > 8
Cc1c(Sc2ccccc2)n(COCCO)c(=O)n(CCCCCCBr)c1=O | – | – | > 8
Cc1cn([C@H]2C[C@H](O)[C@@H](CO)O2)c(=O)[nH]c1=O [DOXRIBTIMINE] | > 40 | > 40 | > 40
Cc1c(Sc2ccccc2)n(COCCO)c(=O)[nH]c1=O [HEPT] | > 100 | – | > 100
Cc1cn([C@H]2C[C@H](N=[N+]=[N-])[C@@H](CO)O2)c(=O)[nH]c1=O [ZIDOVUDINE] | 0.011 | 0.011 | > 35

— ChEMBL document CHEMBL1128736, “Synthesis and anti-HIV activity of [AZT]-[TSAO-T] and [AZT]-[HEPT] dimers as potential multifunctional inhibitors of HIV-1 reverse transcriptase” (J Med Chem, 1995)
